Source: PubChem
Hits are enriched below; roughly 3.5% of the tested compounds scored in any of these assays.
Env fusion inh – blocks HIV Env-driven cell-cell fusion. HeLa-JRFL Env/CEM21 cell fusion, luciferase. inhibition, % at 12.3 µM. actives 1.1% (n = 360,000). AID 651610;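 active = mean replicate inhibition score of at least 50 and every replicate individually at or above 50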
FGF22 binding – binders of recombinant human FGF22 by thermal shift; AID 651658; SYPRO orange fluorescence; percent of sucrose octasulfate shift, DMSO zero; activity (Tm shift, normalised), % at 9.99 µM; actives 1.5% (n = 340,000);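 active = mean Tm shift, scaled 0 neutral to 100 positive control, at about 1.3% or above, every replicate too, limit read from the data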
ERAP1 inh – ERAP1 (human) enzyme inhibition. Q9NZ08. recombinant ERAP1, Leu-AMC fluorescence, 60 min. inhibition, % at 10.7 µM. actives 0.15% (n = 340,000). AID 652197;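 active = mean replicate inhibition of at least 30%, or all replicates individually reaching that 30% level; inactive = mean below 30% and not every replicate reaching it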
Target sequence (Q9NZ08 whole entry, looked up): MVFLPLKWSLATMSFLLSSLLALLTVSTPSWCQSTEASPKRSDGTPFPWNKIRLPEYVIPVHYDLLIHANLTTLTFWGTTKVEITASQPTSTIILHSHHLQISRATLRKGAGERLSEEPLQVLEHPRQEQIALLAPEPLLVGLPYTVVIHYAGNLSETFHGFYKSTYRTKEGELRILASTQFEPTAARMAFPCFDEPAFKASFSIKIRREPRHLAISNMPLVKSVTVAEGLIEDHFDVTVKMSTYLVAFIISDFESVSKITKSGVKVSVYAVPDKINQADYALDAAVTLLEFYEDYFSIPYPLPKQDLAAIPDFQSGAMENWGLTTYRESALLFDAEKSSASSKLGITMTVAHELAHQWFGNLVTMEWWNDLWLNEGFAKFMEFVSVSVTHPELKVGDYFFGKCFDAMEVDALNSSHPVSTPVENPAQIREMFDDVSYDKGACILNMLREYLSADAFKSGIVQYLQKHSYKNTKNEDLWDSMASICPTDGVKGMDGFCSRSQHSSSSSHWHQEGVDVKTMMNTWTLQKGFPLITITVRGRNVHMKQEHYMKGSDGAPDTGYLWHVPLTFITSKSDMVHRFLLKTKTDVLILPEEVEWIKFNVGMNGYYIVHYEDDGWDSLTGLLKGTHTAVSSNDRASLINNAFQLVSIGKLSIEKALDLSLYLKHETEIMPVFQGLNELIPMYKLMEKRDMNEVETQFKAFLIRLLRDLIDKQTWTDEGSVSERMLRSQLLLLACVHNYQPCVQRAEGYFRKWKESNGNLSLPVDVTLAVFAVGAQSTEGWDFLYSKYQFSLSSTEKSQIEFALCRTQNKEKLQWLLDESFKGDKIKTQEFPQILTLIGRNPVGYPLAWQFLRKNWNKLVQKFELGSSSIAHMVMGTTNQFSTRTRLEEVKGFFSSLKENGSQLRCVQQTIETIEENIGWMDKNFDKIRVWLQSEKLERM
Cneo AK release – causes C. neoformans cell lysis | adenylate kinase release luminescence, 4 h; normalised: neutral wells 0, clomiphene wells 100 | AID 651654 | actives 0.2% (n = 360,000) | lysis activity, % at 15 µM;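 active = mean lysis activity across replicates of at least 80%, whatever share of replicates individually reach that level; inactive = mean lysis activity below 80%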
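Schedule: static 4 h at 37 °C with compound, 1 h detection; system: C. neoformans cells; benchmarks: Clomiphene as positive control; buffer or medium: fresh YPD medium; measure: luminescence rise reflecting yeast cell lysis; measured by: luminescent adenylate kinase detection reagent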
Ecoli rRNA inh – selective bacterial rRNA inhibition in E. coli; actives 1.6% (n = 350,000); AID 720706; GFP signal change (wild-type ribosome), % (test concentration not listed); E. coli WT GFP vs humanized-ribosome RFP mutants, fluorescence, 24 h; active compounds read low; DMSO median 0, no signal -100;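 active = significant combined selectivity score with lowered wild-type GFP, culture density cut under 30%, mutant RFP and density less affected; inactive = any of these conditions unmet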
PGC1a acetyl inh – PGC1a acetylation modulation, inhibitor mode; AID 651687; U2OS PGC1a acetylation, AlphaScreen anti-acetyl-lysine; with virally co-expressed GCN5 acetyltransferase; actives 0.17% (n = 350,000); inhibition, % at 15.6 µM;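 active = every replicate shows inhibition of at least 40%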
Of the large screens only hits and unclear results are named; the others gave an inactive call; [ ] = remark or other dose.

O=C(COC(=O)c1cc(S(=O)(=O)N2CCOCC2)ccc1Cl)NC1CCCCC1	FGF22 binding 43
CSCCC(=O)Nc1nc(-c2ccccn2)cs1	Ecoli rRNA inh -29 (no result: Cneo AK release, PGC1a acetyl inh)
Cc1cccc(C(O)C(O)c2cccc(C)n2)n1 (stereo not given)	none
COc1ccc(S(=O)(=O)N2CCCOC2CNC(=O)C(=O)NCCCn2ccnc2)cc1 (stereo not given)	FGF22 binding 44
O=C(COC(=O)c1cc(=O)c2ccccc2o1)Nc1ccccc1F	none
O=C(N/N=C/c1cccnc1)c1ccccc1Cl	none
COC(=O)C(NC(=O)c1ccccc1C)(Nc1ncc(S(=O)(=O)c2ccc([N+](=O)[O-])cc2)s1)C(F)(F)F (stereo not given)	Env fusion inh inconclusive (no result: FGF22 binding, ERAP1 inh, Ecoli rRNA inh)
COc1ccc(-c2nnn(CC(=O)N(Cc3cccs3)C(C)C(=O)NC3CCCC3)n2)cc1OC (stereo not given)	Env fusion inh 78 (no result: FGF22 binding, ERAP1 inh, Ecoli rRNA inh)
CCNC(=O)CC1C(=O)N(c2ccc(F)cc2)C(=S)N1CCc1ccncc1 (stereo not given)	none (no result: Cneo AK release)
Cc1nonc1OCCN1CCN(c2ccc([N+](=O)[O-])cc2)CC1	Ecoli rRNA inh -23 (no result: ERAP1 inh, Cneo AK release, PGC1a acetyl inh)
COc1cccc(OC)c1C(=O)NC(=S)Nc1ccc2oc(-c3ccncc3)nc2c1	Ecoli rRNA inh -14.2 (no result: FGF22 binding)
Cc1ccc(Nc2c(-c3ccc(N4CCOCC4)cc3)nc3ncccn23)c(C)c1	none
CCOC(=O)c1cnc2c(c(C)nn2C)c1Oc1ccccc1F	Ecoli rRNA inh -31.9 (no result: Cneo AK release)
CC(C)(C)OC(=O)N1CCC(C(=O)Nc2ccc(C(=O)N3CCCC3)cc2)CC1	none
Cn1c(=O)cc(SCC(=O)NCCN2CCN(c3ccccc3F)CC2)c2cc(Cl)ccc21	none (no result: FGF22 binding, ERAP1 inh, Ecoli rRNA inh, PGC1a acetyl inh)
CC(=O)N(Cc1ccc(F)cc1)C1=C(NCCc2ccccc2)C(=O)c2ccccc2C1=O	Env fusion inh 84, PGC1a acetyl inh inconclusive (no result: FGF22 binding, ERAP1 inh, Ecoli rRNA inh)
O=C(N/N=C/c1ccccc1OCc1ccccc1)c1cccnc1	none (no result: Cneo AK release, PGC1a acetyl inh)
CO[C@@H]1CN(C)C(=O)c2cc(NS(=O)(=O)c3cn(C)cn3)ccc2OC[C@@H](C)N(Cc2ccc(C(F)(F)F)cc2)C[C@H]1C	Env fusion inh 88[16.7 µM]
C[C@H](NC(=O)C[C@H]1CC[C@H]2[C@@H](COC[C@H](O)CN2C(=O)Nc2cccc(F)c2)O1)c1ccccc1	none (no result: Env fusion inh)
COc1ccc(-c2nn(-c3ccccc3)cc2/C=N/N2C(=O)CSC2=S)cc1	Env fusion inh 67 (no result: FGF22 binding, ERAP1 inh, Ecoli rRNA inh)
O=C(Nc1cccc(S(=O)(=O)N2CCCC2)c1)c1ccc2c(c1)OCO2	none (no result: Env fusion inh, Cneo AK release, PGC1a acetyl inh)
O=C(C[C@H]1CC[C@@H]2[C@H](COC[C@H](O)CN2C(=O)Nc2ccc(Cl)cc2)O1)NCC1CC1	Ecoli rRNA inh -24 (no result: Env fusion inh)
C[C@@H]1CN([C@@H](C)CO)C(=O)c2cc(NS(=O)(=O)c3ccc(Cl)cc3)ccc2O[C@@H](C)CCCCO[C@@H]1CN(C)C(=O)Nc1ccccc1	none
O=C(Nc1cc2c3c(c1)CC(=O)N3CCC2)c1ccc(Cl)cc1	Env fusion inh 85 (no result: PGC1a acetyl inh)
COc1cccc(S(=O)(=O)N2C[C@@H](O)COC[C@H]3O[C@H](CC(=O)Nc4ccccc4)CC[C@@H]32)c1	Cneo AK release 112
CCOC(=O)CN1C(=O)N[C@@H](c2ccco2)C(C(C)=O)=C1C	none
OC[C@H]1[C@H](c2ccc(-c3cccnc3)cc2)[C@@H]2CN(Cc3ccccn3)CCCCN12	none (no result: Env fusion inh, FGF22 binding, ERAP1 inh)
CC(C)CCOC(=O)C[N+](C)(C)CCOC1CC2CCC1(C)C2(C)C (stereo not given)	Env fusion inh 76.3 (no result: Cneo AK release, PGC1a acetyl inh)
COc1ccc(S(=O)(=O)N(C)C[C@@H]2Oc3ccc(NC(=O)Nc4c(C)noc4C)cc3CC(=O)N([C@@H](C)CO)C[C@H]2C)cc1	none
Cc1cc(C)cc(NS(=O)(=O)c2cccs2)c1	none (no result: PGC1a acetyl inh)
CC(C)=CCNc1ncnc2c1c(C#N)cn2C1OC(CO)C(O)C1O (stereo not given)	Env fusion inh 58 (no result: Cneo AK release)
NNc1nc(-c2ccccc2)cc(-c2ccc(Br)cc2)n1	Ecoli rRNA inh -25
COCCN(C(=S)Nc1ccccc1C)C(C)c1ccco1 (stereo not given)	FGF22 binding 43
C[C@@H]1CCCCO[C@@H](CN(C)CC2CCCCC2)[C@H](C)CN([C@H](C)CO)C(=O)c2cc(NC(=O)Nc3cccc4ccccc34)ccc2O1	FGF22 binding 1.3
